# According to PubChem BioAssay AID540281 (Sanford-Burnham Center for Chemical Genomics, 2011):
# Out of some 2,500 compounds screened, about 1,500 (60%) were called active. So high a share suggests a set chosen from earlier hits. A selection follows. Values without a mark were called inactive.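 Rule for the calls: active = inhibition of at least 30% at 20 µM; inactive = the rest.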 Non-standard residues stand in square brackets, D forms with d. Residues, ends and D or L forms follow the SMILES beside them. ξ: configuration not given here. ξM = CSCCC(N)C(=O)O
# Biological target: Carboxy-terminal domain RNA polymerase II polypeptide A small phosphatase 1 (Homo sapiens) (UniProt Q9GZU7)
# Sequence (Q9GZU7 76-261 limits assumed): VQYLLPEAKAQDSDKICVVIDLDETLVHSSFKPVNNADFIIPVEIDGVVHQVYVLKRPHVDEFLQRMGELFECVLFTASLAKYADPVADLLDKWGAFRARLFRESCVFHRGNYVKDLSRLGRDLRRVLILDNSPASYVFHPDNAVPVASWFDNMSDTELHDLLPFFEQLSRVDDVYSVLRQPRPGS
# Experiment: Scp-1 phosphatase inhibitors, retest, confirmation, biochemical, colorimetric, single concentration (AID 540281);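 note: plate controls were DMSO with enzyme for no effect and buffer wells lacking enzyme for full effect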
# Conditions: recombinant SCP-1 catalytic domain, phosphate release, malachite green absorbance; at 20 µM; stronger effect = higher value
# Method in brief: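 Assay system: SCP-1 catalytic fragment (residues 76-261). Schedule: 45 min enzyme reaction at room temperature. Medium: Tris acetate pH 5.5 buffer with Mg2+ and detergent. Compound: one dose, 20 µM final, 1.0% DMSO. Reagent: Phospho-17-mer peptide substrate. Detection: absorbance at 630 nm, free phosphate colorimetry.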
row,Compound,inhibition
1,Cc1c([N+](=O)[O-])c(N)nn1C,3.58%
2,COc1ccc(NC(=O)CN(C)C(=O)/C=C/c2cn(Cc3ccccc3)nc2-c2cccnc2)cc1,84.6% (active)
3,COC(=O)CNC(=O)C(CCSC)NC(C)=O (stereo not drawn) (Ac-[ξM]-Gly-OMe),-12.9%
4,CSc1ccc(/C=N/NC(=O)c2cccc(Cl)c2)cc1,59.9% (active)
5,O=C(COc1ccc(-n2cnnn2)cc1)Nc1ccccc1Cl,56.8% (active)
6,COc1cccc2sc(N(CCCN(C)C)C(=O)C(c3ccccc3)c3ccccc3)nc12,-18.8%
7,Cc1c(CCC(=O)O)c(=O)oc2c(C)c(OCc3ccccc3Cl)ccc12,58.5% (active)
8,Cc1ccn2c(=O)nc(SCC(=O)NCc3ccc4c(c3)OCO4)nc2c1,57.6% (active)
9,O=C(O)c1ccc(N/N=C/c2ccc3ncccc3c2)cc1,39.7% (active)
10,C[C@H](CO)N1C[C@H](C)[C@H](CN(C)C(=O)Nc2ccc(C(F)(F)F)cc2)Oc2c(NC(=O)c3ccncc3)cccc2C1=O,44.3% (active)
11,CCOC(=O)C1CCCN(C(=O)CN(c2ccc(OC)cc2)S(=O)(=O)c2c(C)noc2C)C1 (stereo not drawn),-13.6%
12,N/C(=N\OC(=O)N1c2ccccc2Sc2ccccc21)c1ccc(Br)cc1,46.1% (active)
13,CCC(=O)Nc1ccccc1N1CCN(S(C)(=O)=O)CC1,-7.14%
14,COc1ccc(OC)c(NC(=O)CSc2nc(-c3ccccc3)cc(=O)[nH]2)c1,-9.58%
15,COc1ccc(Cc2nnc(NC(=O)Cc3cccs3)s2)cc1,77.3% (active)
16,O=C(COC(=O)CCC(=O)c1cccs1)NCc1ccco1,75.5% (active)
17,COc1ccc(OCC(=O)NNC(=O)c2ccc(-c3ccccc3)cc2)cc1,67.5% (active)
18,O=C(c1cc2c(s1)CCC2)N1CCN(c2ccccc2)CC1,31.4% (active)
19,COc1ccc(/C=C/C(=O)OCC(=O)NC2CCCCCC2)cc1OC,45.2% (active)
20,CCCc1nc(-c2cc3cc(C)ccc3[nH]c2=O)no1,84.7% (active)
21,COc1cccc(CNS(=O)(=O)c2csc(C(N)=O)c2)c1,-12.2%
22,CC(NC(=O)CC1SC(N)=NC1=O)c1ccccc1 (stereo not drawn),-28.8%
23,CC(C)CCOc1ccc(C(=O)C[N+]2(C)CCOCC2)cc1,98.7% (active)
24,Nn1cnnc1N/N=C/c1cc([N+](=O)[O-])c(Cl)cc1Cl,86.2% (active)
25,O=C(Nc1cccc(F)c1)c1cc(-c2ccco2)nc2ccccc12,50.4% (active)
26,O=C(CN1CCN(c2ccc(Cl)cc2)CC1)c1ccccc1,-15.3%
27,Cc1ccc(N=Cc2c(O)n(-c3nccs3)c(=O)c3ccccc23)c(C)c1,-12.9%
28,Cc1ccc(NC(=O)c2cc(-c3ccc(C)o3)nc3ccccc23)nc1,67.9% (active)
